Compound activity: PubChem, Broad Institute
DENV2 CPE rescue – inhibitors of DENV2 cytopathic effect | 1.7% of 350,000 active | AID 651640 | CPE inhibition, % at 9.99 µM | DENV2-infected cells, cytopathic effect rescue, plate reader; in the data active = CPE inhibition above about 20%, passing the limit was not always enough; inconclusive = no clear call, values can overlap the other calls; tested in BHK-21 cells
E-selectin induc – E-selectin induction on HUVECs; HUVEC E-selectin immunofluorescence imaging; normalized: neutral wells 0, TNF-alpha wells 100; activation, % at 7.58 µM; 0.37% of 260,000 active; AID 686992;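 active = mean E-selectin-positive cell signal at least 10% of the positive control, reached in at least 60% of replicates, without over 20% cell loss; inconclusive = no rule given, readout overlaps actives, possibly toxicity-flagged; inactive = the rest, including those meeting only one limit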
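Test system: HUVEC; input: 3,000 HUVEC/well; measured by: immunofluorescence imaging; read-out: % PE-positive cells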
PglD inh – PglD (C. jejuni) enzyme inhibition. 0.098% of 360,000 active. purified PglD enzyme, DTNB colorimetric CoA detection. inhibition, % at 12.5 µM. AID 602405; in the data active = inhibition above about 16%, passing the limit was not always enough; inconclusive = no clear call, values can overlap the other calls
ERAP1 HTS inh – blocks human ERAP1 aminopeptidase activity | Q9NZ08 | recombinant ERAP1, Leu-AMC fluorescence, 60 min | inhibition, % at 10.7 µM | 0.15% of 340,000 active;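 active = mean replicate inhibition of at least 30%, or all replicates individually reaching that 30% level; inactive = mean below 30% and not every replicate reaching it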
Target sequence (Q9NZ08 whole entry, looked up): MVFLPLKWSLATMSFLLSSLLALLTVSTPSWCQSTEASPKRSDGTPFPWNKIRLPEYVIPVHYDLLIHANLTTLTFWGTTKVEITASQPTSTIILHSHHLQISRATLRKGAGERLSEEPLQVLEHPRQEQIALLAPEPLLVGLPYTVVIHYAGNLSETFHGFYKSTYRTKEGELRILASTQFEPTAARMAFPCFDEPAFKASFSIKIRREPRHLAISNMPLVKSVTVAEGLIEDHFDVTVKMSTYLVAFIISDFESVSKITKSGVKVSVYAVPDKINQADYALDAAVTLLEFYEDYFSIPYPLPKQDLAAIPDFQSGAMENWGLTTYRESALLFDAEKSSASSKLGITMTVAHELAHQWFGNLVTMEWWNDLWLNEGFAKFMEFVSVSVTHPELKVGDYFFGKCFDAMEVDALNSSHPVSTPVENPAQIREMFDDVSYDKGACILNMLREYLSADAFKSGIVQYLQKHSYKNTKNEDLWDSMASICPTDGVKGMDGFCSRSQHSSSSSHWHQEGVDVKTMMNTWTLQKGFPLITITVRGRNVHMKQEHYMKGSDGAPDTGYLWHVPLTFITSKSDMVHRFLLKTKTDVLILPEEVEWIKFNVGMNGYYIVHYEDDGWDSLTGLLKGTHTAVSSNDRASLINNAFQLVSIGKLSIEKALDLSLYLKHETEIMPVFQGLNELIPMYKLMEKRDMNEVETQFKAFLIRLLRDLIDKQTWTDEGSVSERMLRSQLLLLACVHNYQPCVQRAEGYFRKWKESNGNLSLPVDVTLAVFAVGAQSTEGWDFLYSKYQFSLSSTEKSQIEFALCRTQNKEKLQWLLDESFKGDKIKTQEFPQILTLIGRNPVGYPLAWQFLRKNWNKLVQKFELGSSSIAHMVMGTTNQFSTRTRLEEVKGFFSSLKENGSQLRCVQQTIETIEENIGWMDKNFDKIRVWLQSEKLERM
SIRT5 block – blocks human SIRT5 desuccinylation of peptide; Purified SirT5, succinyl-peptide AMC, trypsin-coupled fluorescence; inhibition, % at 15 µM; Q9NXA8; 1.1% of 330,000 active; in the data active = inhibition above about 15%; inconclusive = no clear call, values can overlap the other calls
A number is an active result; – = inactive; ? = inconclusive; · = not tested or not shown; ! = not active in a repeat. Only some compounds are listed: those with a hit (about 2.5% of all), similar ones and a draw of the others.

SMILES | DENV2 CPE rescue | E-selectin induc | PglD inh | ERAP1 HTS inh | SIRT5 block
COc1ccc(NC(=O)CSc2nnc(Cc3ccc(C)cc3)c(=O)n2N)cc1OC | – | – | – | – | –
COc1ccc(CCC(=O)N2CCN(S(=O)(=O)c3ccc(OC)c([N+](=O)[O-])c3)CC2)cc1 | – | – | – | – | ·
CCC(=O)Nc1ccc2c(c1)OC[C@H](C)NC[C@H](C)[C@H](OC)CN(C)C2=O | 20.8 | – | – | – | –
Cc1ccc(S(=O)(=O)Nc2ccc3c(c2)CC(=O)N([C@@H](C)CO)C[C@@H](C)[C@H](CN(C)Cc2ccncc2)O3)cc1 | 37 | – | – | – | –
COc1cccc(C2=CC(=O)C[C@H](c3ccc(F)cc3)C2)c1 | · | – | – | – | ·
Cn1c(=N)n(CC(=O)c2ccc(F)cc2)c2ccccc21 | – | – | – | – | –
C[C@H](CO)N1C[C@H](C)[C@@H](CN(C)C(=O)C2CCCCC2)OCCCC[C@H](C)Oc2ccc(NC(=O)Nc3cccc4ccccc34)cc2C1=O | – | – | – | – | –
CCCNC(=O)N1C[C@@H](C)[C@H](OC)CN(C)C(=O)c2ccc(NC(=O)C3CCC3)cc2OC[C@H]1C | 39.7 | – | · | – | –
C[C@H]1CN([C@@H](C)CO)C(=O)c2cc(NC(=O)CCC(F)(F)F)ccc2O[C@H]1CN(C)S(=O)(=O)c1ccc(Cl)cc1 | 73 | – | – | – | –
Cc1[nH]c(C)c(S(=O)(=O)N2CCCCC2)c1C(=O)N1CCCC1 | – | 85 | – | – | –
CCOc1ccc(N2CC(C(=O)NCc3nnnn3-c3ccc(C)c(C)c3)CC2=O)cc1 (stereo unspecified) | – | · | – | – | –
CN1CCN(NC(=S)Nc2ccc(Oc3ccccc3)cc2)CC1 | – | 223 | · | – | –
CC(=O)N=c1sc(S(N)(=O)=O)nn1C | – | – | – | – | –
C[n+]1cccc(C(=O)NCC2CCCO2)c1 (stereo unspecified) | – | · | – | 99 | ·
C[C@H](CO)N1C[C@H](C)[C@H](CN(C)C(=O)Nc2ccc3c(c2)OCO3)Oc2c(NC(=O)C3CCCCC3)cccc2C1=O | – | – | – | – | –
CNC[C@H]1Oc2c(NS(=O)(=O)c3cccs3)cccc2C(=O)N([C@@H](C)CO)C[C@H]1C | 26 | – | – | – | –
Cc1noc(C)c1NC(=O)N(C)C[C@H]1Oc2c(NS(=O)(=O)c3ccccc3)cccc2C(=O)N([C@@H](C)CO)C[C@H]1C | 28 | – | – | – | –
O=[N+]([O-])c1c(NCCO)cc(N2CCC3(CC2)OCCO3)c2nonc12 | · | · | – | · | ·
N=c1c(C(=O)NCCN2CCOCC2)cc2c(=O)n3ccccc3nc2n1CCCN1CCOCC1 | – | · | – | 36.6 | –
O=C(c1ccncc1)N1C[C@@H]2[C@H](c3ccccc31)[C@H](CO)N2C(=O)Nc1cccc(F)c1 | – | – | – | – | 18.0
CCOC(=O)CSc1ncccn1 | – | – | · | – | –
C[C@@H]1CCCCO[C@H](CN(C)C(=O)C2CCCCC2)[C@@H](C)CN([C@@H](C)CO)C(=O)c2cc(NC(=O)Nc3cccc4ccccc34)ccc2O1 | 26 | – | – | – | –
OC[C@@H]1CN(Cc2ccco2)C[C@H](n2cnc3c(N4CCOCC4)ncnc32)O1 | – | – | – | – | –
COc1ccc(NC(=O)CCCn2c(=S)[nH]c3ccccc3c2=O)cc1 | – | 90 | – | – | –
COc1ccc(NC(=S)NC(=O)/C=C/c2ccccc2)cc1 | 38 | – | – | – | –
SMILES | DENV2 CPE rescue | E-selectin induc | PglD inh | ERAP1 HTS inh | SIRT5 block
C[C@H](CO)N1C[C@H](C)[C@H](CN(C)CC2CCCCC2)Oc2c(NC(=O)C3CC3)cccc2C1=O | 36 | – | – | – | –
OCC[C@H]1C[C@@H](O)[C@H](O)[C@@]2(CCc3ccccc3CO2)O1 | 48 | – | – | – | –
CC(=O)c1ccc(N2CCN(CC(=O)N(CC(C)C)c3c(N)n(CC(C)C)c(=O)[nH]c3=O)CC2)cc1 | – | · | · | – | –
Cc1ccc(NC(=O)c2nc(S(=O)(=O)Cc3ccccc3C)ncc2Cl)cc1C | – | – | – | – | 16
C[C@@H]1CN([C@@H](C)CO)C(=O)Cc2cc(NS(C)(=O)=O)ccc2O[C@H]1CN(C)Cc1ccncc1 | – | 440 | – | – | –
C[C@@H]1CN([C@@H](C)CO)C(=O)c2cc(NC(=O)c3ccncc3)ccc2O[C@@H](C)CCCCO[C@@H]1CN(C)Cc1ccc2c(c1)OCO2 | ? | – | – | · | ·
Cc1noc(C)c1NC(=O)N(C)C[C@H]1Oc2c(cccc2N(C)C)C(=O)N([C@@H](C)CO)C[C@@H]1C | 25 | – | – | – | –
C/C=C/c1ccc(C2[C@H]3CNC[C@@H]2N3S(=O)(=O)c2ccccc2C)cc1 (stereo partly specified) | 20! | – | · | – | –
Cc1ccc(S(=O)(=O)N(C)C[C@H]2OCCCC[C@@H](C)Oc3ccc(NC(=O)NC4CCCCC4)cc3C(=O)N([C@@H](C)CO)C[C@@H]2C)cc1 | – | – | – | – | –
C[C@@H]1CCCCO[C@H](CN(C)C(=O)Nc2ccc(C(F)(F)F)cc2)[C@H](C)CN([C@H](C)CO)C(=O)c2cc(NC(=O)C3CCCCC3)ccc2O1 | 32 | – | – | – | –
C[C@@H]1CN([C@H](C)CO)C(=O)c2cccc(NS(C)(=O)=O)c2O[C@@H]1CN(C)Cc1ccc(C(=O)Nc2ccccc2N)cc1 | – | · | – | – | –
COc1ccccc1CN1[C@H](CO)[C@@H](c2ccccc2)C12CN(C(=O)c1ccccn1)C2 | 89 | – | · | – | –
O=C(C[C@@H]1C[C@H]2c3cc(NC(=O)CC4CC4)ccc3O[C@H]2[C@@H](CO)O1)NCc1ccc(Cl)cc1 | – | – | – | – | –
Cc1ccc(Cn2c(C(C)Nc3nc(-c4ccc(Cl)c([N+](=O)[O-])c4)cs3)nc3cc(C(F)(F)F)ccc32)cc1 (stereo unspecified) | – | – | – | – | ·
C[C@H](CO)N1C[C@H](C)[C@@H](CN(C)C(=O)Nc2ccc(C(F)(F)F)cc2)OCCCC[C@H](C)Oc2ccc(NC(=O)C3CCCCC3)cc2C1=O | 87 | – | – | – | –
COc1cccc(C(=O)OCCN2CCCCC2)c1 | · | · | – | · | ·
N#Cc1cccc(-c2ccc3c(c2)[C@H]2[C@H](CCN2Cc2cncnc2)[C@@H](CO)N3)c1 | – | – | – | · | ·
CC(C)C(=O)Nc1cccc(N2CCN(CCCN3C(=O)C4CCCCN4C3=O)CC2)c1 (stereo unspecified) | – | – | – | – | –
Cc1ccc(SCc2cc(=O)n(C)[nH]2)cc1 | – | 82 | · | – | –
COCCCN(CC(=O)Nc1ccc(N2CCOCC2)cc1)S(=O)(=O)c1ccc(C)cc1 | – | – | – | – | –
Cc1ccc2[nH]c(=O)c(COC(=O)C3CCCCC3)cc2c1 | – | – | – | – | –
CNC[C@H]1Oc2c(NS(=O)(=O)c3ccc(Cl)cc3)cccc2C(=O)N([C@H](C)CO)C[C@H]1C | 79 | – | – | – | –
Cc1cc(NC(=O)c2ccc(F)cc2F)n(-c2nc3ccccc3[nH]2)n1 | – | · | – | – | –
O=S(=O)(NC1CC2CCC1C2)c1ccc(Br)s1 (stereo unspecified) | · | · | – | · | ·
Cc1ccc(S(=O)(=O)N(C)C[C@H]2OCCCC[C@@H](C)Oc3ccc(NS(=O)(=O)c4ccc(F)cc4)cc3C(=O)N([C@@H](C)CO)C[C@H]2C)cc1 | – | – | – | – | 22.2
Cc1cccc(Nc2ncnc3onc(-c4cccc(Cl)c4)c23)c1C | – | – | – | – | –
COc1ccc(NC(=O)CCn2c(=S)[nH]c3ccccc3c2=O)cc1 | – | · | – | – | –
